For two compounds, Activity and Activity (umolequiv/umol) results are on record in ChEMBL document CHEMBL3865830, “Multifunctional diamine AGE/ALE inhibitors with potential therapeutical properties against Alzheimer's disease” (Eur J Med Chem, 2016).

Calls of active or inactive are those of the source. No cut-off for these calls is given here.

Series [1] in a line: Metal chelating activity of compound assessed as compound-Cu2+ complex formation at 0.08 mM after 10 mins in presence of CuSO4.5H2O by complexometric indicator murexide based UV-Vis spectrophotometric analysis. Format: physicochemical. To be noted: 80 µM. The method, boiled down:
(§1)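 Compound (0.02-2 mM) incubated with CuSO4 (120 µM) for 10 min at rt, in 10 mM hexamine/HCl with 10 mM KCl (pH 5.0), or in buffer/MeOH 75:25 for poorly soluble compounds. Murexide added, 1 min more. The A485/A520 ratio gives free Cu2+ from a CuSO4 calibration curve (0-125 µM). % chelation is taken by difference from the no-compound control; triplicates.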

The nature of series [2]: Metal chelating activity of compound assessed as compound-Cu2+ complex formation at 0.02 mM after 10 mins in presence of CuSO4.5H2O by complexometric indicator murexide based UV-Vis spectrophotometric analysis. Format: physicochemical. Conditions: 20 µM. The method, boiled down:
as §1

The nature of series [3]: Reactive carbonyl species trapping activity of compound assessed as MDA adduct formation at 10 mM preincubated for 24 hrs with MDA measured after 24 hrs by LCMS analysis. Format: physicochemical. To be noted: 10000 µM.
The nature of series [4]: Reactive carbonyl species trapping activity of compound assessed as MGO adduct formation at 10 mM preincubated for 24 hrs with MGO measured after 24 hrs by LCMS analysis. The series is classed as physicochemical. To be noted: 10000 µM.
Series [5] is described as follows: Reactive carbonyl species trapping activity of compound assessed as MGO adduct formation at 10 mM preincubated for 24 hrs with MGO measured after 5 hrs by LCMS analysis. To be noted: 10000 µM. Format: physicochemical.
Series [6] in a line: Reactive carbonyl species trapping activity of compound assessed as MDA adduct formation at 10 mM preincubated for 24 hrs with MDA measured after 0.25 hrs by LCMS analysis. The series is classed as physicochemical. Conditions: 10000 µM.
Series [7] in a line: Reactive carbonyl species trapping activity of compound assessed as MGO adduct formation at 10 mM preincubated for 24 hrs with MGO measured after 15 mins by LCMS analysis. The series is classed as physicochemical. Conditions: 0.25 h, 10000 µM.
The nature of series [8]: Reactive carbonyl species trapping activity of compound assessed as MDA adduct formation at 10 mM preincubated for 24 hrs with MDA measured after 5 hrs by LCMS analysis. Conditions: 10000 µM. The series is classed as physicochemical.
Series [9] can be described thus: Metal chelating activity of compound assessed as compound-Cu2+ complex formation at 0.5 mM after 10 mins in presence of CuSO4.5H2O by complexometric indicator murexide based UV-Vis spectrophotometric analysis. The series is classed as physicochemical. Conditions: 500 µM. The method, boiled down:
as §1

A short description of series [10]: Metal chelating activity of compound assessed as compound-Cu2+ complex formation at 1 mM after 10 mins in presence of CuSO4.5H2O by complexometric indicator murexide based UV-Vis spectrophotometric analysis. The series is classed as physicochemical. To be noted: 1000 µM. The method, boiled down: as §1
The nature of series [11]: Reactive carbonyl species trapping activity of compound assessed as MDA adduct formation at 10 mM preincubated for 24 hrs with MDA measured after 1 hr by LCMS analysis. Format: physicochemical. Conditions: 10000 µM.
Series [12] is described as follows: Reactive carbonyl species trapping activity of compound assessed as MGO adduct formation at 10 mM preincubated for 24 hrs with MGO measured after 0.5 hrs by LCMS analysis. To be noted: 10000 µM. The series is classed as physicochemical.
Series [13] can be described thus: Reactive carbonyl species trapping activity of compound assessed as MDA adduct formation at 10 mM preincubated for 24 hrs measured after 15 mins by LCMS analysis. The series is classed as physicochemical. To be noted: 0.25 h, 10000 µM.
Series [14] is described as follows: Reactive carbonyl species trapping activity of compound assessed as MGO adduct formation at 10 mM preincubated for 24 hrs with MGO measured after 1 hr by LCMS analysis. Format: physicochemical. To be noted: 10000 µM.
Series [15] in a line: Metal chelating activity of compound assessed as compound-Cu2+ complex formation at 0.05 mM after 10 mins in presence of CuSO4.5H2O by complexometric indicator murexide based UV-Vis spectrophotometric analysis. Format: physicochemical. To be noted: 50 µM. In outline: as §1
Series [16] can be described thus: Reactive carbonyl species trapping activity of compound assessed as MDA adduct formation at 10 mM preincubated for 24 hrs with MDA measured after 0.5 hrs by LCMS analysis. Format: physicochemical. Conditions: 10000 µM.
Series [17] can be described thus: Metal chelating activity of compound assessed as compound-Cu2+ complex formation at 0.1 mM after 10 mins in presence of CuSO4.5H2O by complexometric indicator murexide based UV-Vis spectrophotometric analysis. Format: physicochemical. Conditions: 100 µM. The method, boiled down:
as §1

Series [18] can be described thus: Antioxidant activity assessed as inhibition of AAPH-induced peroxyl radical generation measured as trolox equivalent at 10 uM preincubated for 30 mins followed by AAPH addition measured evey 60 secs for 60 cycles by ORAC-FL assay. The series is classed as functional. To be noted: in the assay text read “90 secs” for “60 secs”. The method, boiled down: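 Fluorescein (12 nM) preincubated with compound (1-20 µM) or Trolox standard (1-50 µM) in D-PBS, at least 30 min at 37 °C. Reaction started with AAPH (30 mM). Fluorescence (ex 485/em 520 nm) read every 90 s for 60 cycles. Net AUC is converted to Trolox equivalents via the Trolox calibration line. Values are reported at 10 µM, from at least three independent experiments in triplicate.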

Series [19] in a line: Reactive carbonyl species trapping activity of compound assessed as MGO adduct formation at 10 mM preincubated for 24 hrs with MGO measured after 0.25 hrs by LCMS analysis. The series is classed as physicochemical. To be noted: 10000 µM.
Series [20] in a line: Metal chelating activity of compound assessed as compound-Cu2+ complex formation at 200 uM after 10 mins in presence of CuSO4.5H2O by complexometric indicator murexide based UV-Vis spectrophotometric analysis. The series is classed as physicochemical. In outline:
as §1

The species named for series [21] is Rattus norvegicus. The experiment in a line: Cytotoxicity against rat […] PC12 cells assessed as reduction in cell viability at 10 to 100 uM after 24 hrs by WST8-based CCK8 assay. Format: toxicity. Conditions: pc-12, 24 h. In outline: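 PC12 Adh cells (rat pheochromocytoma-derived) grown in F-12K with 2.5% FBS, 15% horse serum and pen/strep at 37 °C, 5% CO2. Seeded at 5×10^3 cells/well; treated at 80% confluency with 10 or 100 µM for 24 h. 10% DMSO served as positive cytotoxicity control. CCK-8 added for 1 h at 37 °C, absorbance read at 450 nm. Viability given as % of untreated cells; at least three experiments in triplicate.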

The nature of series [22]: Metal chelating activity of compound assessed as compound-Cu2+ complex formation at 2 mM after 10 mins in presence of CuSO4.5H2O by complexometric indicator murexide based UV-Vis spectrophotometric analysis. To be noted: 2000 µM. Format: physicochemical. In outline: as §1
Series [23] relates to PC-12. As to the kind of experiment: Neuroprotective activity against MGO-induced apoptosis in rat PC12 cells assessed as reduction DNA fragmentation at 100 uM preincubated for 1 hr followed by MGO addition after 24 hrs by ELISA. Format: functional, cell-based. In outline:
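PC12 cells pretreated 1 h at 37 °C with compound (10 or 100 µM) in D-PBS, then exposed to MGO (2 mM) for 24 h. Lysates analysed by anti-histone/anti-DNA-peroxidase ELISA for cytoplasmic mono- and oligonucleosomes, with ABTS read-out at 405 nm. Cells without MGO were the control; MGO alone was the apoptosis standard.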

On to `Cc1c(O)c(=O)ccn1CCCNC(=O)CCC(N)CN.Cl.Cl` (centres undefined), for which the Activity is 35.1% in series [1]; 11.03% in series [2]; 99% in [3]; 100% in series [4]; 100% in [5]; 76% in [6]. For the same compound, the Activity in series [7] turned out to be 95%; in [8], 95%; in series [9] it was 88.46%; in series [10], 93.45%; in [11], 92%; in [12], 98%. Moreover, the Activity in [13] worked out at 76%; in [14], 100%; in series [15], 24.69%; in series [16], 82%; in series [17] it was 40.91%; in series [19] it was 95%. Moreover, the Activity in [20] is 66.7%; in [21] it was “Non-Toxic”; in [22], 95.45%. Also, in series [18], the Activity (umolequiv/umol) is 1.01.

Take `Cl.Cl.NCC(N)CCC(=O)NCCCn1cccc(O)c1=O` (centres undefined): the Activity in series [1] came to 37.47%; in series [2], 11.11%; in series [3], 93%; in series [4], 98%; in series [5], 100%; in series [6], 74%. Further, the Activity in series [7] turned out to be 97%; in [8] it was 85%; in [9], 71.22%; in series [10], 74.89%; in series [11], 81%; in [12] it was 98%. Besides, the Activity in series [14] stood at 97%; in [15], 20.77%; in series [16], 75%; in [17], 42.39%; in [19], 97%; in series [20], 55.83%. The Activity entry in [21] is “Non-Toxic”; in [22] it was 74.74%. Besides, in series [18], the Activity (umolequiv/umol) turned out to be 1.96. For the same compound, the result in series [23] was Active.
